Reference: ChEMBL document CHEMBL4321861, “An Underlying Mechanism of Dual Wnt Inhibition and AMPK Activation: Mitochondrial Uncouplers Masquerading as Wnt Inhibitors” (J Med Chem, 2019)
pIC50: −log10 of the molar value. Activity calls are given as the source filed them.

Tests used:
[1] = test system: HEK293; experiment: Inhibition of LiCl-activated Wnt signaling in HEK293 cells at 3 uM by TOPFlash reporter gene assay; assay type: cell-based; conditions: Homo sapiens
Method in brief: (§1)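 Stable HEK293T Super 8xTOPFlash reporter line (pGL4.83 backbone, puromycin-selected), stimulated with 25 mM LiCl to stabilize β-catenin. Treated with compound in DMSO or DMSO. Luciferase read in 96- or 24-well format. AMPK inhibitor compound C used at 5 μM where applied. At least three independent repeats.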

[2] = test system: DLD-1; experiment: Uncoupling of mitochondrial oxidative phosphorylation in human DLD1 cells assessed as increase in oxygen consumption rate at 3 uM in presence of oligomycin A by seahorse XFe96 analyser based assay; conditions: Mitochondria
Method in brief: (§2)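 DLD-1 cells, about 3×10^4 per XF96 well, in XF medium with 25 mM glucose and 1 mM pyruvate. Mito stress sequence: oligomycin A 1 μM, then test compound 3 μM in DMSO in place of FCCP (FCCP 1 μM as control), then rotenone/antimycin A 1 μM each. Oxygen consumption rate recorded.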

[3] = target: T1, AMP-activated protein kinase, AMPK (Homo sapiens) (UniProt P54646+O43741+P54619+Q9UGJ0+Q9Y478+Q13131+Q9UGI9); experiment: Activation of AMPK (unknown origin) assessed as increase in AMPK phosphorylation at T172 residue at 3 uM by Western blot analysis; assay type: protein-complex assay
Method in brief: (§3)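 Cells lysed in 50 mM HEPES, 100 mM NaCl, 2 mM EDTA, 1% glycerol, 50 mM NaF, 1 mM Na3VO4, 1% Triton X-100 with protease inhibitors. Western blot probed for total and phospho-AMPK and total and phospho-ACC, with actin loading control. Compounds given in DMSO. At least three independent repeats.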

[4] = target: T1, AMP-activated protein kinase, AMPK (Homo sapiens); experiment: Activation of AMPK (unknown origin) assessed as […] phosphorylation at S79 residue at 3 uM by Western blot analysis; assay type: protein-complex assay; method in brief: as §3
[5] = test system: Liver; experiment: Uncoupling of mitochondrial oxidative phosphorylation in mouse liver mitochondria assessed as increase in oxygen consumption rate at 1 to 5 uM in presence of oligomycin A by seahorse XFe96 analyser based assay
Method in brief: (§4)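 Mouse liver mitochondria isolated by differential centrifugation in mannitol/sucrose/HEPES/EGTA buffer, pH 7.2. Loaded at 6 μg/well in KCl/HEPES/MgCl2/KH2PO4 respiration buffer, pH 7.2, at 37 °C. OCR measured on XFe96.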

[6] = test system: HEK293; experiment: Inhibition of LiCl-activated Wnt signaling in HEK293 cells by TOPFlash reporter gene assay; assay type: cell-based; conditions: Homo sapiens; method in brief: as §1
[7] = target: T1, AMP-activated protein kinase, AMPK (Homo sapiens); experiment: Activation of AMPK in human LS174T cells assessed as increase in AMPK phosphorylation at T172 residue by Western blot analysis; assay type: cell-based; method in brief: as §3
[8] = target: T1, AMP-activated protein kinase, AMPK (Homo sapiens); experiment: Activation of AMPK in human LS174T cells assessed as […] phosphorylation at S79 residue by Western blot analysis; assay type: cell-based; method in brief: as §3
[9] = test system: Liver; experiment: Uncoupling of mitochondrial oxidative phosphorylation in mouse liver mitochondria assessed as increase in oxygen consumption rate in presence of oligomycin A by seahorse XFe96 analyser based assay; method in brief: as §4
[10] = test system: HEK293; experiment: Inhibition of LiCl-activated Wnt signaling in HEK293 cells at 0.3 to 3 uM by TOPFlash reporter gene assay; assay type: cell-based; conditions: Homo sapiens; method in brief: as §1
[11] = test system: HEK293; experiment: Effect on FOP reporter expression in LiCl-induced HEK293T cells incubated for 24 hrs by luciferase reporter gene assay; assay type: functional, cell-based; conditions: Homo sapiens
Method in brief: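 HEK293T cells transiently transfected with Super 8x TOPFlash or 8x FOPFlash plus control Renilla reporter. Wnt signaling activated with LiCl or Wnt3A. Cells treated with DMSO or compound in DMSO. Luciferase activity read.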

[12] = test system: LS174T; experiment: Cytotoxicity against human LS174T cells assessed as reduction in cell viability by Vi-Cell XR cell viability analyzer-based assay; assay type: functional
Method in brief: (§5)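 Colon cancer cells plated at 3.5×10^4 per well in 12-well plates. LS174T were in EMEM + 10% FBS; DLD-1 were in DMEM + 10% FBS. After 24 h, compound in DMSO added (DMSO control). Cell number and viability counted on a Vi-Cell XR analyzer. Triplicate wells.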

[13] = test system: DLD-1; experiment: Cytotoxicity against human DLD1 cells assessed as reduction in cell viability by Vi-Cell XR cell viability analyzer-based assay; assay type: functional; method in brief: as §5
[14] = species on record: Homo sapiens; experiment: Inhibition of Wnt in human DLD1 cells assessed as reduction in Axin2 expression at 1 to 3 uM by Western blot analysis; assay type: cell-based
Method in brief: (§6)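 Colorectal cancer cells (DLD-1, LS174T, SW620) treated with a compound dose series in DMSO. Lysates immunoblotted for Axin2, c-Myc and cyclin D1. At least three independent repeats.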

[15] = species on record: Homo sapiens; experiment: Inhibition of Wnt in human SW620 cells assessed as reduction in Axin2 expression at 1 uM by Western blot analysis; assay type: cell-based; method in brief: as §6
[16] = test system: LS174T; experiment: Inhibition of Wnt in human LS174T cells assessed as reduction in Axin2 expression at 1 uM by Western blot analysis; assay type: cell-based; method in brief: as §6
[17] = species on record: Homo sapiens; experiment: Inhibition of Wnt in human DLD1 cells assessed as reduction in c-Myc expression at 1 to 3 uM by Western blot analysis; assay type: cell-based; method in brief: as §6
[18] = species on record: Homo sapiens; experiment: Inhibition of Wnt in human SW620 cells assessed as reduction in c-Myc expression at 1 uM by Western blot analysis; assay type: cell-based; method in brief: as §6
[19] = test system: LS174T; experiment: Inhibition of Wnt in human LS174T cells assessed as reduction in c-Myc expression at 1 uM by Western blot analysis; assay type: cell-based; method in brief: as §6
[20] = species on record: Homo sapiens; experiment: Inhibition of Wnt in human DLD1 cells assessed as reduction in cyclin-D1 expression at 1 to 3 uM by Western blot analysis; assay type: cell-based; method in brief: as §6
[21] = species on record: Homo sapiens; experiment: Inhibition of Wnt in human SW620 cells assessed as reduction in cyclin-D1 expression at 1 uM by Western blot analysis; assay type: cell-based; method in brief: as §6
[22] = test system: LS174T; experiment: Inhibition of Wnt in human LS174T cells assessed as reduction in cyclin-D1 expression at 1 uM by Western blot analysis; assay type: cell-based; method in brief: as §6
[23] = target: T1, AMP-activated protein kinase, AMPK (Homo sapiens); experiment: Activation of AMPK in human LS174T cells assessed as increase in AMPK phosphorylation at T172 residue at 3 uM by Western blot analysis; assay type: cell-based; method in brief: as §3
[24] = target: T1, AMP-activated protein kinase, AMPK (Homo sapiens); experiment: Activation of AMPK in human LS174T cells assessed as […] phosphorylation at S79 residue at 3 uM by Western blot analysis; assay type: cell-based; method in brief: as §3
[25] = test system: HEK293; experiment: Inhibition of LiCl-activated Wnt signaling in HEK293 cells at 3 uM in presence of AMPK inhibitor compound C by TOPFlash reporter gene assay; assay type: cell-based; conditions: Homo sapiens; method in brief: as §1
[26] = test system: DLD-1; experiment: Induction of mitochondrial membrane potential disruption in human DLD1 cells measured after 2 hrs by TMRM staining based fluorescence microscopic analysis; conditions: Mitochondria
Method in brief: (§7)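 Cells grown one day in 24-well plates: DLD-1 in DMEM + 10% serum, LS174T in RPMI1640 + 5% serum. Treated 2 h with compound in DMSO or DMSO, then stained with 100 nM TMRM for 15 min. Rinsed once with PBS and imaged by fluorescence microscopy at 568 nm.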

[27] = test system: LS174T; experiment: Induction of mitochondrial membrane potential disruption in human LS174T cells measured after 2 hrs by TMRM staining based fluorescence microscopic analysis; conditions: Mitochondria; method in brief: as §7
[28] = test system: DLD-1; experiment: Inhibition of mitochondrial oxidative phosphorylation in human DLD1 cells assessed as reduction in oxygen consumption rate by seahorse XFe96 analyser based assay; conditions: Mitochondria
Method in brief: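 DLD-1 cells, ~3×10^4 per well, seeded a day ahead; medium switched to Seahorse XF modified medium with 25 mM glucose and 1 mM pyruvate. Mitochondrial stress test: 1 μM oligomycin A, test compound in DMSO in place of FCCP, then 1.0 μM rotenone plus 1.0 μM antimycin A. OCR recorded; ATP production rate by real-time ATP rate assay.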

[29] = target: T1, AMP-activated protein kinase, AMPK (Homo sapiens); experiment: Activation of AMPK in human LS174T cells assessed as increase in AMPK phosphorylation at T172 residue at 3 uM measured within 15 mins by Western blot analysis; assay type: cell-based; method in brief: as §3
[30] = target: T1, AMP-activated protein kinase, AMPK (Homo sapiens); experiment: Activation of AMPK in human LS174T cells assessed as […] phosphorylation at S79 residue at 3 uM measured within 15 mins by Western blot analysis; assay type: cell-based; method in brief: as §3
[31] = test system: DLD-1; experiment: Induction of mitochondrial dysfunction in human DLD1 cells assessed as reduction in mitochondrial ATP production at 3 uM by Seahorse XF real-time assay; conditions: Mitochondria
Method in brief: (§8)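 About 3×10^4 cells seeded per well in XF96 plates. Next day medium switched to Seahorse XF medium with 25 mM glucose and 1 mM pyruvate. Compound given at 3 μM in DMSO; FCCP 1 μM as reference. Mitochondrial and glycolytic ATP production rates measured by XF Real-Time ATP Rate Assay.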

[32] = test system: DLD-1; experiment: Induction of mitochondrial dysfunction in human DLD1 cells assessed as increase in glycolytic ATP production at 3 uM by Seahorse XF real-time assay; conditions: Mitochondria; method in brief: as §8
[33] = test system: LS174T; experiment: Induction of mitochondrial dysfunction in human LS174T cells assessed as reduction in mitochondrial ATP production at 3 uM by Seahorse XF real-time assay; conditions: Mitochondria; method in brief: as §8
[34] = test system: LS174T; experiment: Induction of mitochondrial dysfunction in human LS174T cells assessed as increase in glycolytic ATP production at 3 uM by Seahorse XF real-time assay; conditions: Mitochondria; method in brief: as §8
[35] = test system: DLD-1; experiment: Uncoupling of mitochondrial oxidative phosphorylation in human DLD1 cells at 3 uM in presence of oligomycin A by seahorse XFe96 analyser based assay; conditions: Mitochondria; method in brief: as §2
[36] = test system: LS174T; experiment: Inhibition of LiCl-induced Wnt signaling in human LS174T cells assessed as reduction in beta-catenin accumulation; assay type: cell-based
[37] = test system: HEK293; experiment: Inhibition of LiCl-activated Wnt signaling in HEK293 cells at 10 uM by TOPFlash reporter gene assay; assay type: cell-based; conditions: Homo sapiens; method in brief: as §1

CN(c1ccc([N+](=O)[O-])c2ccccc12)S(=O)(=O)c1cc(Cl)ccc1Cl
inactive: inhibition [1] | Activity [2] | Activity [3] | Activity [4] | Activity [5]

Cc1cc([N+](=O)[O-])ccc1N(C)S(=O)(=O)c1cc(Cl)ccc1Cl
inactive: inhibition [1] | Activity [3] | Activity [4] | Activity [5]

O=C1[C@H](Cc2ccc(O)cc2)N2C(=O)CCN(C(=O)NCc3ccccc3)[C@H]2CN1Cc1cccc2ccccc12
active: inhibition [6]
inactive: Activity [7] | Activity [8]

O=[N+]([O-])c1ccc(NS(=O)(=O)c2cc(Cl)ccc2Cl)c2ccccc12
active: inhibition [1] | Activity [3] | Activity [4] | Activity [9] Dose-dependent effect

O=C(Nc1ccc(C(F)(F)F)cc1)Nc1cc(F)c(F)c(F)c1
6.27: pIC50 [13]
inactive: Activity [11]
6.26: pIC50 [12]
active: inhibition [10] | inhibition [14] | inhibition [15] | inhibition [16] | inhibition [17] | inhibition [18] | inhibition [19] | inhibition [20] | inhibition [21] | inhibition [22] | Activity [23] | Activity [24] | inhibition [25] | Activity [26] | Activity [27]

C=C(C)[C@H]1Cc2c(ccc3c2O[C@@H]2COc4cc(OC)c(OC)cc4[C@@H]2C3=O)O1
active: inhibition [28]

CCCCCCC1C(=O)O[C@H](C)[C@H](NC(=O)c2cccc(NC=O)c2O)C(=O)O[C@@H](C)[C@@H]1OC(=O)CC(C)C (stereo not given in full)
active: inhibition [28]

CC[C@@H]1/C=C/C=C/C[C@H](C)[C@@H](O)[C@](C)(O)C(=O)[C@H](C)[C@@H](O)[C@H](C)C(=O)[C@H](C)[C@@H](O)[C@H](C)/C=C/C(=O)O[C@H]2[C@@H](C)[C@@H](CC1)O[C@@]1(CC[C@@H](C)[C@@H](C[C@@H](C)O)O1)[C@@H]2C
active: inhibition [28]

Cc1cc([N+](=O)[O-])ccc1NS(=O)(=O)c1cc(Cl)ccc1Cl
active: Activity [29] | Activity [30] | Activity [31] | Activity [32] | Activity [33] | Activity [34] | Activity [26] | Activity [27] | Activity [35] | Activity [2] | Activity [9] Dose-dependent effect | inhibition [36]

N#Cc1c(O)c2c(-c3ccc(-c4ccccc4O)cc3)csc2[nH]c1=O
inactive: inhibition [37]
